RORA act: activators of human nuclear receptor RORA; activation, % at 10 µM; AID 560; P35398; CHO-K1 Gal4-RORA LBD luciferase reporter, luminescence; percent increase over mock-subtracted basal signal; 65,000 tested, 1.5% active;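 active = activation above the mean of all tested compounds plus 3 SD, cut at about 49% in these data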;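 note: 0% = DMSO-treated RORA cells and 100% = added signal equal to DMSO minus mock-transfected cells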
SF-1 act: SF-1 (human) activation; CHO-K1 Gal4-SF-1 LBD luciferase reporter; % increase over DMSO SF-1-specific signal; 65,000 tested, 1.9% active; activation, % at 10 µM;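 active = activation above the mean activation of all tested compounds plus 3 SD, cut at about 50% in these data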
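Assay system – CHO-K1 cells with Gal4–hSF-1 LBD chimera plus Gal4-driven luciferase · Quantity – 4,000 cells per well · Times – compound added 1 h post-seeding, 20 h exposure at 37 °C, 5% CO2 · Measured by – luciferase light emission · Benchmarks – DMSO and mock-transfected background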
CD11b adhes inh: CD11b/CD18-fibrinogen binding inhibition; 93,000 tested, 0.54% active; inhibition, % at 10 µM; P05107+P11215; K562 CD11b/CD18 adhesion to fibrinogen, ATPlite luminescence; Mn2+ added to activate the integrin; AID 1497;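 active = primary inhibition of 50% or more at 10 µM, then 40% or more on retest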
Target sequence (P05107 whole entry, looked up, other chains not shown): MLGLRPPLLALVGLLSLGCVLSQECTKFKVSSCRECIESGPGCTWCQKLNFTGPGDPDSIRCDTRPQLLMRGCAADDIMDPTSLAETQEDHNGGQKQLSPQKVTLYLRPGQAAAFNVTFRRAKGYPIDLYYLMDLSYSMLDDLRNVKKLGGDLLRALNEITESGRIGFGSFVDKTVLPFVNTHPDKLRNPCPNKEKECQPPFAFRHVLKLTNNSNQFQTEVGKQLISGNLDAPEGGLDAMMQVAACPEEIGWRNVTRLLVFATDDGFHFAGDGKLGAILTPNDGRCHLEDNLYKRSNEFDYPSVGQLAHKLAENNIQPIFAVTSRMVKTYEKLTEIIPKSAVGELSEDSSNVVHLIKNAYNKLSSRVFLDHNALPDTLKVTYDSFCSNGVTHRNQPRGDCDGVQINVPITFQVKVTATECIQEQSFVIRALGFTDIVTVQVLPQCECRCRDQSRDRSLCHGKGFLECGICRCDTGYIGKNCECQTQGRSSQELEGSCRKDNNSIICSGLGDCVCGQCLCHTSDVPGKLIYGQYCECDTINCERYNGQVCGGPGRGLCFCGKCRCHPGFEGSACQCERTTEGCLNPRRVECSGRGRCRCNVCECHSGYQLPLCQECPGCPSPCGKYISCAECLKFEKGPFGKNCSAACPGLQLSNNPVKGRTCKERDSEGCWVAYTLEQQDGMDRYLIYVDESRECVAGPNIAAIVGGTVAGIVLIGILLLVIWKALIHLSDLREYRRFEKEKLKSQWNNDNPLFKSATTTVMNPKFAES
TNAP act DEA: activators of human TNAP at intermediate phosphate acceptor. purified TNAP, CDP-star luminescence, 100 mM DEA, 30 min; active compounds read high; scale: 0 levamisole-inhibited, 1 vehicle-only enzyme. activation factor at 20 µM. 64,000 tested, under 10 active;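 active = activation factor of at least 2 at 20 µM, relative to controls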
MT1-MMP txn act: MT1-MMP promoter transcription activation; activation factor at 10 µM; 86,000 tested, 0.16% active; HT1080 MT1-MMP promoter luciferase reporter, luminescence, overnight; active compounds read high;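 active = activation factor of at least 2 for MT1-MMP transcription at 10 µM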
CD11b adhes enh: enhancers of human CD11b/CD18 binding to fibrinogen; P05107+P11215; K562 CD11b/CD18 adhesion to fibrinogen, ATPlite luminescence; activation, % at 10 µM; 93,000 tested, 0.07% active; AID 1499;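 active = 10 µM primary screen giving 50% or more activity, confirmed by 40% or more on retest at that dose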
* hit, by the source's call; · = not tested or not shown. The list is not random: actives were taken first. Their share in the collection is about 2.1%.

SMILES | RORA act | SF-1 act | CD11b adhes inh | TNAP act DEA | MT1-MMP txn act | CD11b adhes enh
CCOc1ccccc1NC(C)C(=O)Nc1cc(C(F)(F)F)ccc1N1CCOCC1 (centres undefined) | · | · | 13 | · | · | -2
COc1cccc(-c2nn(C)c3sc(C(=O)Nc4ccc5c(c4)OCCO5)cc23)c1 | 56* | 80* | 1 | 0.8 | 1.8 | 5
CCCCNC(=O)C(c1ccc(OCC(=O)OC)c(C(=O)OC)c1)N(CCOC)C(=O)CCCCCN1C(=O)NC(c2ccc(-c3ccccc3)cc2)C(C(=O)OCc2ccccc2)=C1C (centres undefined) | · | · | · | · | 1.1 | ·
Cc1ccc(C2CC(c3ccco3)n3ncnc3N2)cc1 (centres undefined) | · | · | 2 | 1 | 1.1 | -3
CC1(C)CC(=O)c2cc3c(nc2C1)CC(C)(C)CC3=O | · | · | -10 | · | · | 4
COc1ccc(C2c3c(ncn(CCN4CCOCC4)c3=N)Oc3ccc4ccccc4c32)cc1OC (centres undefined) | · | · | 2 | · | 1.7 | -3
c1ccc(CSCc2cn3ccsc3n2)cc1 | 58* | 54* | -17 | 0.8 | 1.7 | 0
O=C(Nc1nccs1)c1ccc(Br)o1 | 24 | 65* | · | 1 | 1.5 | ·
Clc1ccc(-n2ncc3c(NCCN4CCOCC4)ncnc32)cc1 | -20 | -7 | 11 | · | 1 | -3
CCOC(=O)c1ccccc1-c1csc(NS(=O)(=O)c2ccc(Cl)cc2)n1 | · | · | 54* | · | · | -4
Cc1ccc(NC(=O)c2ccc(OC(=O)c3ccco3)cc2)cc1 | 51* | 52* | -16 | 1 | 1.1 | 59
O=C(CSc1nnnn1C1CC2CCC1C2)Nc1ccnc2ccccc12 (centres undefined) | -85 | -76 | 100* | 0.9 | 1 | -13
CCOc1ccc(-n2c(-c3ccc(OC)cc3)c[n+]3c2CCCCC3)cc1 | · | · | 100* | · | · | -7
COc1cc(/C=N/c2oc(-c3ccccc3)cc2C#N)ccc1O | · | · | 18 | · | · | -3
Clc1nc2sccn2c1/C=N/n1cnc2ccccc21 | 52* | 40 | -8 | 1 | 1.2 | -4
O=c1c2c3c(sc2nc2n1CCCS2)CCCC3 | 39 | 71* | 10 | 1 | 1.7 | 2
Cc1ccccc1NC(=O)c1cnc2ccccn2c1=O | -54 | -16 | -6 | 1 | · | -2
CCOC(=O)CSC1=C(C#N)C(c2ccc(C)s2)CC(=O)N1 (centres undefined) | 54* | 26 | 32 | 0.9 | 0.5 | -9
CCn1c(C)nc2cc(-c3nc4n(n3)Cc3ccccc3-4)ccc21 | -96 | -96 | 98* | 1 | 0 | -10
C=CCOc1ccc2c(c1)C(=NO)c1cc(OCC=C)ccc1-2 | · | · | 5 | · | 1.5 | 0
N#Cc1c(/N=C/c2cccs2)sc2c1CCC2 | -22 | 31 | 34 | 0.9 | 1.4 | 0
CC1=CCC(COC(=O)Nc2ccccc2)CC1 (centres undefined) | 90* | 16 | · | 0.9 | 1.7 | ·
Cc1oc(-c2ccc(Cl)cc2)nc1CN1CCCC(C(=O)NCc2cccnc2)C1 (centres undefined) | 1 | -6 | 84* | 0.9 | 1.2 | -10
N#Cc1c(/N=C/c2cc(Br)cs2)sc2c1CCC2 | · | · | · | · | 2.2* | ·
Cn1c(=O)c2c(nc(SCC(=O)N3CCc4ccccc43)n2Cc2ccc(F)cc2)n(C)c1=O | · | · | · | · | 1.4 | ·
SMILES | RORA act | SF-1 act | CD11b adhes inh | TNAP act DEA | MT1-MMP txn act | CD11b adhes enh
Cc1ccc(-c2nc3ccccc3[nH]2)cc1NC(=O)c1ccco1 | 35 | 23 | -1 | 0.9 | 1.1 | 4
O=C(OCc1cc(=O)n2cc(Br)ccc2n1)C1COc2ccccc2O1 (centres undefined) | -6 | -5 | -2 | 0.9 | 1.1 | -1
Cc1nnc(SCC(=O)NCc2ccccc2)[nH]c1=O | · | · | -3 | · | 1.1 | -2
CCCCn1cnc2c(cnn2-c2ccc(Cl)cc2)c1=O | 28 | 65* | · | 0.9 | 1.4 | ·
Cc1ccc(C(=O)OCc2cc3ccccc3[nH]c2=O)cc1 | 22 | 26 | -21 | 0.9 | 1 | -4
CCOC(=O)C1CCCN(c2ncnc3c2cnn3-c2ccc(OC)cc2)C1 (centres undefined) | 42 | 58* | -7 | 0.9 | 1.2 | 1
O=C(/C=C/Nc1ccc(F)c(Cl)c1)c1ccco1 | 62* | 55* | -1 | 0.8 | 1.7 | 0
COc1cccc(-c2nc3ccccc3c(=O)o2)c1 | · | · | -36 | · | 1.1 | -1
COc1cc(NC(=O)c2cc3sccc3n2C)cc(OC)c1 | 61* | 106* | -4 | 0.9 | 2.1* | -1
COc1cc(/C=N/Nc2ccc(Cl)cc2)ccc1OC(=O)c1cccs1 | · | · | -2 | · | · | 0
Cc1cccnc1NC(=O)Nc1ccc(F)cc1 | 46 | 98* | 20 | 0.9 | 1.2 | -2
CCN(CC)c1ccc(NC(=O)C2CC3CCC2C3)cc1 (centres undefined) | 55* | 50 | 4 | 0.9 | 1.7 | 0
CCCCSc1nnc(-c2c[nH]c3ccccc23)n1C | 32 | 57* | 4 | 1 | 1.3 | -1
Cc1ccc(Oc2ccc(NC(=O)CCC(=O)OCC(=O)c3cccs3)cc2)cc1C | · | · | -2 | · | · | 0
COc1cccc(S(=O)(=O)NCc2ccc(C(=O)Nc3ccc(Cl)cc3)cc2)c1 | · | · | 30 | · | · | -2
O=C1c2ccccc2C(=O)N1CCOc1ccccc1 | · | · | · | · | 2.1* | ·
C=CCNC(=O)c1cc(-c2ccc(Br)cc2)on1 | 61* | 36 | 18 | 1.1 | 1.7 | 1
COc1ccc(-c2c[n+]3c(n2-c2ccccc2)CCCCC3)cc1 | · | · | 23 | · | · | 1
O=C(NC1=NCCS1)Nc1ccccc1 | 44 | 86* | · | 0.9 | 1.2 | ·
CCOc1ccc(C(CCc2ccccc2)NC(=O)c2ccccc2F)cc1OCC (centres undefined) | · | · | 6 | · | · | 0
CCOc1ccc(N2C(=O)c3ccccc3C2=O)cc1 | · | · | -4 | · | 1.3 | 9
CCn1c(SCc2nc(-c3ccc(Cl)cc3)no2)nnc1-c1ccco1 | · | · | 58* | · | 1.2 | -8
Cc1nc2nc(-c3cccs3)cn2nc1C | 53* | 23 | 12 | 1 | 1.4 | -1
Nc1nc(CSc2ccccn2)nc(Nc2ccccc2)n1 | 24 | 58* | 3 | 0.9 | 1.1 | 1
O=C(NNC(=O)c1cc(-c2ccccc2)n(-c2ccccc2)n1)c1cccc([N+](=O)[O-])c1 | · | · | 13 | · | · | 6
COC(=O)c1sc(NC(=O)c2ccc(Cn3cc(Cl)cn3)o2)c(C#N)c1C | 7 | -2 | 75 | 1 | 1.1 | -8
O=C(NC(=S)N1CCc2ccccc21)c1ccccc1Br | · | · | 2 | · | · | 1
CN1CCN(C(=S)SCC(=O)Nc2nc(-c3ccccc3)c(-c3ccccc3)o2)CC1 | · | · | 12 | · | · | 40
Cn1cc(-c2nnc(-c3ccccc3)o2)c2ccccc21 | · | · | · | · | 2.3* | ·
Oc1ccc(Cl)cc1CNc1ccc(Br)cn1 | 33 | 89* | 5 | 1 | 1.5 | 0
